A short description of experiment [1]: Displacement of [3H]epibatidine from alpha4beta2* nAChR in Sprague-Dawley rat brain P2 membrane after 90 mins by liquid scintillation counting. The experiment is classed as tissue-based. An outline of the steps:
(§1)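 Rat forebrain P2, calf adrenal P1 or Torpedo californica electroplax P1 membranes (60 µg protein) with 0.5 nM (±)-[3H]epibatidine in HEPES-salt solution (15 mM HEPES, 120 mM NaCl, 5.4 mM KCl, 0.8 mM MgCl2, 1.8 mM CaCl2) at 22 °C. Run in duplicate. Nonspecific binding defined with 300 µM (−)-nicotine. Filtered on PEI-soaked GF/B filters. Ki derived from IC50 by Cheng-Prusoff, Kd 10 pM.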
In general terms: Displacement assays read how much labelled ligand stays bound in the presence of the test substance.

Experiment [2] can be described thus: Displacement of [3H]epibatidine from alpha3beta4* nAChR in calf adrenal P1 membrane after 90 mins by liquid scintillation counting. The class given is cell membranes, Bos taurus. The method in brief: as §1
Experiment [3] is described as follows: Displacement of [3H]epibatidine from (alpha1)2beta1gammadelta nAChR in electric ray electroplax P1 membrane after 90 mins by liquid scintillation counting. Also on record: species or system Tetronarce californica. An outline of the steps: as §1
Experiment [4] in a line: Displacement of [3H]MLA from alpha7* nAChR in Sprague-Dawley rat brain P2 membrane after 180 mins by liquid scintillation counting.
The species entered for another experiment is Rattus norvegicus. The experiment is described as follows: Displacement of [3H]epibatidine from alpha4beta2* nAChR in Sprague-Dawley rat brain P2 membrane up to 50 uM after 90 mins by liquid scintillation counting. The experiment is classed as tissue-based.
Experiment [5] in a line: Displacement of [3H]MLA from alpha7* nAChR in rat brain membrane. The experiment is classed as cell membranes. The method in brief:
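Rat brain crude P2 membranes in HEPES-salt solution (15 mM HEPES, 120 mM NaCl, 5.4 mM KCl, 0.8 mM MgCl2, 1.8 mM CaCl2), 22 °C, duplicates. [3H]MLA 2 nM final, 180 min; nonspecific binding with 1 µM MLA. GF/B filtration (1% PEI presoaked), scintillation counting. Nonlinear regression IC50; Ki by Cheng-Prusoff with Kd = 1 nM.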

The values that follow come from ChEMBL document CHEMBL2034815, “Synthesis and evaluation of N(1)-alkylindole-3-ylalkylammonium compounds as nicotinic acetylcholine receptor ligands” (Bioorg Med Chem, 2012).

Activity calls are given as the source filed them. The calls are words filed in the database; no cut-off is given here.

What is called Ki is the equilibrium dissociation constant of an inhibitor or competing ligand from its target. A low value points to higher affinity.

For the molecule `CN(C)CCc1cn(C)c2ccccc12`, the Ki in experiment [1] was above 10 µM; in experiment [2], 3.68 µM.
For `C=CCn1cc(CC[N+](C)(C)C)c2ccccc21`, the Ki is 0.517 µM in experiment [1], above 10 µM in experiment [3], 6.8 µM in experiment [4] and 0.365 µM in experiment [2].
As to `CCCCCCCCCCn1cc(CCCN(C)C)c2ccccc21`, the Ki in experiment [1], in experiment [4] and in experiment [2] was above 10 µM each time.
Turning to `CNCCc1cn(C)c2ccccc12`, the Ki in experiment [1] and in experiment [2] was above 10 µM throughout.
Consider `CCCCCCCCCCCCn1cc(CCN(C)C)c2ccccc21`, for which the Ki in experiment [1] and in experiment [2] was above 10 µM throughout.
With `CCCCCCCCCCCCn1cc(C[N+](C)(C)C)c2ccccc21`, the Ki in experiment [1], in experiment [4] and in experiment [2] was above 10 µM in each case.
`CCCCCCCCCCn1cc(CCC[N+](C)(C)C)c2ccccc21`: the Ki in experiment [1], in experiment [4] and in experiment [2] was above 10 µM throughout.
On to `CNCCc1cn(CC=C(C)C)c2cc(Br)ccc12` [DEFORMYLFLUSTRABROMINE B], for which, in the experiment listed under Rattus norvegicus, the result was inactive. The figures for the inhibitory constant (Ki) in experiment [1], in experiment [2] and in experiment [5] were above 10 µM, above 10 µM and 17 µM, respectively.
Consider `CC(C)=CCn1cc(C[N+](C)(C)C)c2ccccc21`, for which the figures for the Ki in experiment [1], in experiment [4] and in experiment [2] were 0.435 µM, above 10 µM and above 10 µM, respectively.
In the case of `CCCCCCCCn1cc(C[N+](C)(C)C)c2ccccc21`, the Ki in experiment [1] was 0.706 µM; in experiment [4], above 5 µM; in experiment [2], 3.4 µM.
In the same order, the values of `CCCCCCCCCCn1cc(CN(C)C)c2ccccc21` are above 10 µM, above 10 µM and above 10 µM.
The like results for `CCCCCCCCCCCCn1cc(CN(C)C)c2ccccc21` were, in that order, above 10 µM, above 10 µM and above 10 µM.
Turning to `CCCCCCCCCCn1cc(CC[N+](C)(C)C)c2ccccc21`, the Ki in experiment [1] and in experiment [2] was above 10 µM throughout.
Take `CNCCc1cn(CC=C(C)C)c2ccccc12`: the Ki in experiment [1], in experiment [4] and in experiment [2] was above 10 µM in each case.
Regarding `CC(C)=CCn1cc(CCN(C)C)c2ccccc21`, the Ki in experiment [1] was above 10 µM; in experiment [4], above 10 µM; in experiment [2] it was 1.82 µM.
For `CCCCCCCCn1cc(CN(C)C)c2ccccc21`, the Ki in experiment [1], in experiment [4] and in experiment [2] was above 10 µM in each case.
In the case of `CCCCCCCCn1cc(CCC[N+](C)(C)C)c2ccccc21`, the Ki is 0.243 µM in experiment [1], above 1 µM in experiment [4] and above 10 µM in experiment [2].
For the molecule `CCCCCCCCn1cc(CC[N+](C)(C)C)c2ccccc21`, the Ki in experiment [1] was 0.527 µM; in experiment [2] it was above 10 µM.
Regarding `CC(C)=CCn1cc(CC[N+](C)(C)C)c2ccccc21`, the Ki in experiment [1] came out at 0.136 µM; in experiment [3], 2.36 µM; in experiment [4], 0.862 µM; in experiment [2], 0.0939 µM.
Consider `CN1CCC[C@H]1c1cccnc1` [NICOTINE], for which the values for the Ki in experiment [1], in experiment [4] and in experiment [2] were 0.00085 µM, 0.129 µM and 0.0753 µM, respectively.
As to `CC(C)=CCn1cc(CC[N+](C)(C)C)c2ccc(Br)cc21`, the Ki was 0.412 µM in experiment [1], above 10 µM in experiment [3], 1.53 µM in experiment [4] and 5.33 µM in experiment [2].
`CCCCCCCCn1cc(CCCN(C)C)c2ccccc21`: the Ki in experiment [1] and in experiment [2] was above 10 µM in each case.
As to `C=CCn1cc(CCN(C)C)c2ccccc21`, the values for the Ki in experiment [1], in experiment [4] and in experiment [2] were above 10 µM, above 10 µM and 2.85 µM, respectively.
For `CC(C)=CCn1cc(CN(C)C)c2ccccc21`, the Ki in experiment [1] and in experiment [2] was above 10 µM each time.
As to `Cn1cc(CC[N+](C)(C)C)c2ccccc21`, the Ki was above 10 µM in experiment [1], above 10 µM in experiment [3], above 10 µM in experiment [4] and 2.01 µM in experiment [2].
`C=CCn1cc(CCNC)c2ccccc21`: the Ki in experiment [1] and in experiment [2] was above 10 µM throughout.
As to `CCCCCCCCn1cc(CCN(C)C)c2ccccc21`, the Ki in experiment [1], in experiment [3], in experiment [4] and in experiment [2] was above 10 µM in each case.
`CCCCCCCCCCn1cc(C[N+](C)(C)C)c2ccccc21`: the Ki in experiment [1], in experiment [4] and in experiment [2] was above 10 µM each time.
With `CCCCCCCCCCCCn1cc(CCC[N+](C)(C)C)c2ccccc21`, the Ki in experiment [1], in experiment [4] and in experiment [2] was above 10 µM throughout.
Turning to `CCCCCCCCn1c(CN(C)C)cc2ccccc21`, the Ki in experiment [1], in experiment [4] and in experiment [2] was above 10 µM in each case.
Consider `CC(C)=CCn1cc(C[N+](C)(C)C)c2ccc(Br)cc21`, for which the values for the Ki in experiment [1], in experiment [4] and in experiment [2] were 0.203 µM, above 1 µM and above 1 µM, respectively.
On to `CCCCCCCCn1c(C[N+](C)(C)C)cc2ccccc21`, for which the Ki in experiment [1], in experiment [4] and in experiment [2] was above 10 µM throughout.
For the molecule `CCCCCCCCCCCCn1cc(CC[N+](C)(C)C)c2ccccc21`, the Ki in experiment [1] and in experiment [2] was above 10 µM throughout.
Regarding `CCCCCCCCCCn1cc(CCN(C)C)c2ccccc21`, the Ki in experiment [1] and in experiment [2] was above 10 µM each time.
On to `CC(C)=CCn1cc(CC[N+]2(C)CCCC2)c2ccccc21`, for which the Ki in experiment [1] is above 10 µM.
Consider `CCCCCCCCCCCCn1cc(CCCN(C)C)c2ccccc21`, for which the inhibitory constant (Ki) in experiment [1], in experiment [4] and in experiment [2] was above 10 µM throughout.
On to `CC(C)=CCn1cc(CN(C)C)c2ccc(Br)cc21`, for which the values for the Ki in experiment [1] and in experiment [2] were 1.38 µM and above 10 µM, respectively.
